The source made the active and inactive calls. The calls are words filed in the database; no cut-off is given here.
Key:
Format in all cases: cell-based
Nucleic Acid [1] = assay: Inhibition of microRNA miR-1 (unknown origin) transfected in mouse C2C12 cells at 5 uM after 48 hrs by luciferase reporter gene assay relative to DMSO-treated control
Summary of the method: (§1)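 C2C12 co-transfected at 70% confluence with miR-1 luciferase reporter (0.25 µg) plus β-galactosidase plasmid (0.25 µg, transfection control) via lipofectamine 2000. After 6 h the medium was switched to DMEM with 2% horse serum to induce differentiation, and compound was added (DMSO final 1:1000). Cells were incubated 48 h at 37 °C, 5% CO2, then luciferase read and normalized to DMSO. Triplicates, mean ± SE (n = 3).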

Nucleic Acid [2] = assay: Inhibition of microRNA miR-25 (unknown origin) transfected in human A549 cells at 10 uM after 48 hrs by luciferase reporter gene assay relative to DMSO-treated control
Summary of the method: (§2)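 Cells transfected with the matching miRNA luciferase reporter ([…] for miR-150; A549 for miR-25 or miR-214), with β-gal as internal reference. Treated with 10 µM compound in high-glucose DMEM with 2% FBS (DMSO final 1:1000) for 48 h at 37 °C, 5% CO2. Luciferase signal was normalized to the DMSO control. Triplicates, mean ± SE (n = 3).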

Nucleic Acid [3] = assay: Inhibition of microRNA miR-150 (unknown origin) transfected in mouse […] cells at 10 uM after 48 hrs by luciferase reporter gene assay relative to DMSO-treated control; summary of the method: as §2
Nucleic Acid [4] = assay: Inhibition of microRNA miR-214 (unknown origin) transfected in human A549 cells at 10 uM after 48 hrs by luciferase reporter gene assay relative to DMSO-treated control; summary of the method: as §2
Nucleic Acid [5] = assay: Inhibition of microRNA miR-1 (unknown origin) transfected in mouse C2C12 cells at 10 uM after 48 hrs by luciferase reporter gene assay relative to DMSO-treated control; summary of the method: as §1
Nucleic Acid [6] = assay: Reduction in cytoplasmic level of microRNA miR-214 (unknown origin) transfected in human A549 cells at 10 uM after 48 hrs by quantitative RT-PCR method relative to DMSO-treated control
Summary of the method: (§3)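 Total RNA (TRIZOL) taken after 48 h compound or DMSO treatment from differentiated C2C12 (miR-1), HeLa (miR-21), A549 (miR-25, miR-214), MCF-7 (miR-9) and […] (miR-150). 2 µg RNA per RT with miRNA-specific primers (16 °C 30 min, 42 °C 30 min, 85 °C 5 min). TaqMan qPCR: 95 °C 10 min, then 40 cycles of 95 °C 15 s and 60 °C 1 min. Comparative Ct method, normalized to DMSO; triplicates, mean ± SE (n = 3).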

Nucleic Acid [7] = assay: Reduction in cytoplasmic level of microRNA miR-1 (unknown origin) transfected in mouse C2C12 cells at 10 uM after 48 hrs by quantitative RT-PCR method relative to DMSO-treated control; summary of the method: as §3
Nucleic Acid [8] = assay: Reduction in cytoplasmic level of microRNA miR-150 (unknown origin) transfected in mouse […] cells at 10 uM after 48 hrs by quantitative RT-PCR method relative to DMSO-treated control; summary of the method: as §3
Nucleic Acid [9] = assay: Reduction in cytoplasmic level of microRNA miR-9 (unknown origin) transfected in human MCF7 cells at 10 uM after 48 hrs by quantitative RT-PCR method relative to DMSO-treated control; summary of the method: as §3
Nucleic Acid [10] = assay: Reduction in cytoplasmic level of microRNA miR-21 (unknown origin) transfected in human HeLa cells at 10 uM after 48 hrs by quantitative RT-PCR method relative to DMSO-treated control; summary of the method: as §3
Nucleic Acid [11] = assay: Inhibition of microRNA miR-21 (unknown origin) transfected in human HeLa cells at 10 uM after 48 hrs by luciferase reporter gene assay relative to DMSO-treated control
Summary of the method: (§4)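 Reporter cells for miR-21 (HeLa) or miR-9 (MCF-7) given 10 µM compound for 48 h. Luciferase signal normalized to DMSO control. Triplicates, mean ± SE (n = 3).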

Nucleic Acid [12] = assay: Reduction in cytoplasmic level of microRNA miR-25 (unknown origin) transfected in human A549 cells at 10 uM after 48 hrs by quantitative RT-PCR method relative to DMSO-treated control; summary of the method: as §3
Nucleic Acid [13] = assay: Inhibition of microRNA miR-1 (unknown origin) transfected in mouse C2C12 cells after 48 hrs by luciferase reporter gene assay relative to DMSO-treated control; summary of the method: as §1
Nucleic Acid [14] = assay: Inhibition of microRNA miR-9 (unknown origin) transfected in human MCF7 cells at 10 uM after 48 hrs by luciferase reporter gene assay relative to DMSO-treated control; summary of the method: as §4

| Structure (SMILES) | inhibition (Nucleic Acid [1]) | fold change (FC) (Nucleic Acid [2]) | fold change (FC) (Nucleic Acid [3]) | fold change (FC) (Nucleic Acid [4]) | fold change (FC) (Nucleic Acid [5]) | other results |
| --- | --- | --- | --- | --- | --- | --- |
| COC12C(=O)c3ccccc3C(=O)C1C(c1ccc(O)c3ncccc13)=C2[Si](C)(C)C (centres undefined) | Active |  |  |  |  |  |
| COc1ccc(C2=CC3(OC)C(=O)c4ccccc4C(=O)C23)c2cccnc12 (centres undefined) | inactive |  |  |  |  |  |
| COC12C(=O)c3ccccc3C(=O)C1C(c1ccc(OC(C)=O)c3ncccc13)=C2[Si](C)(C)C (centres undefined) | inactive |  |  |  |  |  |
| COc1ccc(C2=C([Si](C)(C)C)C3(OC)C(=O)c4ccccc4C(=O)C23)c2cccnc12 (centres undefined) | Active |  |  |  |  |  |
| COC12C(=O)c3ccccc3C(=O)C1C(C1CC1)=C2c1cncc2ccccc12 (centres undefined) |  | 1.16 | 1.75 | 1.1 | 0.87 |  |
| COC12C(=O)c3ccccc3C(=O)C1C(C1CC1)=C2c1ccc(O)c2ncccc12 (centres undefined) | Active |  |  |  |  |  |
| COC12C(=O)c3ccccc3C(=O)C1C(C1CC1)=C2c1cnc2ccccc2c1 (centres undefined) |  | 1 | 0.83 | 0.93 | 1.36 |  |
| COC12C(=O)c3ccccc3C(=O)C1C(C1CC1)=C2c1cncnc1 (centres undefined) |  | 1.16 | 1.02 | 1.28 | 2.06 |  |
| COC12C(=O)c3ccccc3C(=O)C1C(c1ccccc1)=C2c1ccccc1 (centres undefined) |  | 0.63 | 0.91 | 0.58 | 0.45 |  |
| COc1ccc(C2=C(c3ccccc3)C3C(=O)c4ccccc4C(=O)C23OC)c2cccnc12 (centres undefined) | Active |  |  |  |  |  |
| COC12C(=O)c3ccccc3C(=O)C1C(c1ccc(OC(=O)OC(C)(C)C)c3ncccc13)=C2[Si](C)(C)C (centres undefined) | inactive |  |  |  |  |  |
| COC12C(=O)c3ccccc3C(=O)C1C(C1CC1)=C2c1ccccn1 (centres undefined) |  | 0.92 | 1.2 | 0.82 | 1.55 |  |
| COC12C(=O)c3ccccc3C(=O)C1C(c1ccccc1)=C2c1ccc(OC(=O)OC(C)(C)C)c2ncccc12 (centres undefined) |  | 0.95 | 1.35 | 1.01 | 7.11 | Activity (Nucleic Acid [6]): inactive; fold change (FC) (Nucleic Acid [7]): 4; Activity (Nucleic Acid [8]): inactive; Activity (Nucleic Acid [9]): inactive; Activity (Nucleic Acid [10]): inactive; inhibition (Nucleic Acid [11]): inactive; Activity (Nucleic Acid [12]): inactive; inhibition (Nucleic Acid [13]): Dose-dependent effect; inhibition (Nucleic Acid [14]): inactive |
| COC12C(=O)c3ccccc3C(=O)C1C(C1CC1)=C2c1cccnc1 (centres undefined) |  | 0.97 | 1.04 | 0.91 | 0.93 |  |
| COC12C(=O)c3ccccc3C(=O)C1C(C1CC1)=C2c1ccc(OC(=O)OC(C)(C)C)c2ncccc12 (centres undefined) | inactive |  |  |  |  |  |
| COC12C(=O)c3ccccc3C(=O)C1C(c1ccccn1)=C2c1ccccc1 (centres undefined) |  | 0.95 | 1.16 | 0.95 | 0.9 |  |
| COC12C=C(c3ccc(OC(=O)OC(C)(C)C)c4ncccc34)C1C(=O)c1ccccc1C2=O (centres undefined) | inactive |  |  |  |  |  |
| COC12C=C(c3ccc(O)c4ncccc34)C1C(=O)c1ccccc1C2=O (centres undefined) | inactive |  |  |  |  |  |
| COC12C(=O)c3ccccc3C(=O)C1C(C1CC1)=C2c1ccc(OC(C)=O)c2ncccc12 (centres undefined) | inactive |  |  |  |  |  |
| COC12C(=O)c3ccccc3C(=O)C1C(C1CC1)=C2c1cnccn1 (centres undefined) |  | 0.83 | 1.63 | 0.74 | 0.84 |  |
| COc1ccc(C2=C(C3CC3)C3C(=O)c4ccccc4C(=O)C23OC)c2cccnc12 (centres undefined) | Active |  |  |  |  |  |
| COC12C(=O)c3ccccc3C(=O)C1C(c1ccccc1)=C2c1ccc(O)c2ncccc12 (centres undefined) | Active |  |  |  |  |  |
| COC12C(=O)c3ccccc3C(=O)C1C(c1ccccc1)=C2c1ccc(OC(C)=O)c2ncccc12 (centres undefined) | inactive |  |  |  |  |  |
| COC12C=C(c3ccc(OC(C)=O)c4ncccc34)C1C(=O)c1ccccc1C2=O (centres undefined) | inactive |  |  |  |  |  |
| COC12C(=O)c3ccccc3C(=O)C1C(c1cnccn1)=C2c1ccccc1 (centres undefined) |  | 1.01 | 1.32 | 0.93 | 1.12 |  |

Source: ChEMBL document CHEMBL2434879, “Small molecular inhibitors of miR-1 identified from photocycloadducts of acetylenes with 2-methoxy-1,4-naphthalenequinone” (Bioorg Med Chem, 2013)
